Assays:
[1] = target: T1, Estrogen receptor (Homo sapiens) (UniProt P03372); assay: Relative binding affinity for human estrogen receptor alpha
T1 sequence (whole entry): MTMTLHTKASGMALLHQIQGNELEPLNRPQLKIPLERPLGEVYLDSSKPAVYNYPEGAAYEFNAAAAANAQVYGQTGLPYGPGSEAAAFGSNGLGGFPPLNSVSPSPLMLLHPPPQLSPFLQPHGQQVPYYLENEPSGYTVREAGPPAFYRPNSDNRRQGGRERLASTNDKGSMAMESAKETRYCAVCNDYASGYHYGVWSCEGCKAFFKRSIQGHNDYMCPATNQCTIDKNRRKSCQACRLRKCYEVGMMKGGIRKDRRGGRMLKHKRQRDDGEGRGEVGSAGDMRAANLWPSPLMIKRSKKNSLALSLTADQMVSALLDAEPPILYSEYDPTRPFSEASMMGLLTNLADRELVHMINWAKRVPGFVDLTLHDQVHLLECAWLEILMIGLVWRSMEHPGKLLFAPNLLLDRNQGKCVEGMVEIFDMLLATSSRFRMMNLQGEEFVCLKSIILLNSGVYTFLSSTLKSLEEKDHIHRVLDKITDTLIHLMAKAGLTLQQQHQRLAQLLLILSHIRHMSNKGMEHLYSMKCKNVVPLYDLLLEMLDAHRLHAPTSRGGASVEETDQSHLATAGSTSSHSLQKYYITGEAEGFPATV

[2] = target: Estrogen receptor beta (Homo sapiens) (UniProt Q92731); assay: Transcriptional efficacy against human estrogen receptor beta at 10e-8 M; format: functional
Estrogen receptor beta (Homo sapiens), sequence (Q92731 whole entry): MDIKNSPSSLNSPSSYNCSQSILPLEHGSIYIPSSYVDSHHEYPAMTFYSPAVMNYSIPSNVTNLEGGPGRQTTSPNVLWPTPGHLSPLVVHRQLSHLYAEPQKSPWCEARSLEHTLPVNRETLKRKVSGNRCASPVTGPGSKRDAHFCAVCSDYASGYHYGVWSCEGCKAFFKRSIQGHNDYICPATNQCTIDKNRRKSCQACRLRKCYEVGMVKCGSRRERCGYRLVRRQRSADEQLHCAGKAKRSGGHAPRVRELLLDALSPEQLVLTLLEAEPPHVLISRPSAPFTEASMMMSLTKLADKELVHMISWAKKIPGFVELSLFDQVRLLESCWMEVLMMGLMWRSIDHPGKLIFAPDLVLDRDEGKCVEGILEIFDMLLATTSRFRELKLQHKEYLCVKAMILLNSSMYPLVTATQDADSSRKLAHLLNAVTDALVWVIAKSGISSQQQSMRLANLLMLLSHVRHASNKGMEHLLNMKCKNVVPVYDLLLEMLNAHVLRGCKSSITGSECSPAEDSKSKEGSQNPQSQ
Summary of the method: (§1)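 HEC-1 cells were grown in phenol-red MEM with 5% calf serum and 5% fetal calf serum, then plated in phenol-red-free improved MEM with 5% charcoal dextran-treated calf serum. They were lipofectin-transfected for 5 h at 37 °C with ERβ expression vector, 2ERE-pS2-Luc and pCMV β-galactosidase. Ligand was then added for 24 h.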

[3] = target: Estrogen receptor beta (Homo sapiens) (UniProt Q92731); assay: Transcriptional efficacy against human estrogen receptor beta at 10e-6 M; format: functional; summary of the method: as §1

Oc1ccc2nn(-c3ccccc3)c(Cl)c2c1
Relative binding affinity [1]: 0.014

Oc1ccc(-n2nc3ccc(O)cc3c2Br)cc1
Relative binding affinity [1]: 0.18
Efficacy [2]: 66%
Efficacy [3]: 67%

CCc1c2cc(O)ccc2nn1-c1ccc(O)cc1
Relative binding affinity [1]: 0.08
Efficacy [2]: 63%
Efficacy [3]: 100%

Oc1ccc(-n2nc3ccc(O)cc3c2-c2ccccc2)cc1
Relative binding affinity [1]: 0.04
Efficacy [2]: 11%
Efficacy [3]: 28%

N#Cc1c2cc(O)ccc2nn1-c1ccc(O)cc1
Relative binding affinity [1]: 1.4
Efficacy [2]: 82%
Efficacy [3]: 56%

Cc1c2cc(O)ccc2nn1-c1ccc(O)cc1
Relative binding affinity [1]: 0.03
Efficacy [2]: 57%
Efficacy [3]: 87%

Oc1ccc2nn(-c3ccc(O)c(Cl)c3)c(Cl)c2c1
Relative binding affinity [1]: 0.023

Oc1ccc2nn(-c3ccc(O)c(Cl)c3)cc2c1
Relative binding affinity [1]: 0.07

Oc1ccc(-n2nc3cc(O)ccc3c2Cl)cc1
Relative binding affinity [1]: 0.08

Oc1ccc(-n2cc3ccccc3n2)cc1
Relative binding affinity [1]: 0.02

C=CCc1c2cc(O)ccc2nn1-c1ccc(O)cc1
Relative binding affinity [1]: 0.06

Oc1ccc(-n2nc3ccc(O)cc3c2I)cc1
Relative binding affinity [1]: 0.17
Efficacy [2]: 85%
Efficacy [3]: 58%

CC(C)c1c2cc(O)ccc2nn1-c1ccc(O)cc1
Relative binding affinity [1]: 0.14

Oc1ccc(-n2nc3ccc(O)cc3c2C(F)(F)F)cc1
Relative binding affinity [1]: 3.9
Efficacy [2]: 78%
Efficacy [3]: 74%

Oc1ccc(-n2nc3c(Cl)c(O)ccc3c2Cl)cc1
Relative binding affinity [1]: 0.07

Oc1ccc(-n2nc3ccc(O)cc3c2Cl)cc1
Relative binding affinity [1]: 0.3
Efficacy [2]: 88%
Efficacy [3]: 89%

Oc1ccc(-n2cc3ccc(O)c(Br)c3n2)cc1
Relative binding affinity [1]: 0.02
Efficacy [2]: 1.4%
Efficacy [3]: 29%

Oc1ccc(-n2cc3ccc(O)cc3n2)cc1
Relative binding affinity [1]: 0.008
Efficacy [2]: 1.7%
Efficacy [3]: 75%

Oc1ccc2nn(-c3ccccc3)cc2c1
Relative binding affinity [1]: < 0.004

CCCc1c2cc(O)ccc2nn1-c1ccc(O)cc1
Relative binding affinity [1]: 0.04

Oc1ccc(-n2cc3cc(O)ccc3n2)cc1
Relative binding affinity [1]: 0.049
Efficacy [2]: 47%
Efficacy [3]: 90%

Oc1ccc(-n2nc3ccccc3c2Cl)cc1
Relative binding affinity [1]: 0.03
